The source of these data is ChEMBL document CHEMBL5126577, “Discovery of honokiol thioethers containing 1,3,4-oxadiazole moieties as potential α-glucosidase and SARS-CoV-2 entry inhibitors” (Bioorg Med Chem, 2022).

Data set [1] can be described thus: Cytotoxicity against human HEK-293T cells overexpressing ACE2 assessed as maximal non-toxic dose incubated for 4 hrs. It counts as toxicity, cell-based.
A short description of data set [2]: Inhibition of alpha-glucosidase (unknown origin) using PNPG as substrate at 5 to 45 uM preincubated for 15 mins followed by substrate addition and measured after 10 mins by microplate reader analysis. The conditions noted are these: Homo sapiens; dose 5-45 µM, time 25.0 min. An outline of the steps: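 Compounds in DMSO/PBS dilution series were incubated with α-glucosidase (1.0 U/mL in PBS) for 15 min at 37 °C. 1 mM PNPG was added and incubated 10 min, then OD was read at 405 nm. Inhibition % was corrected with PBS-only and enzyme-free blanks. IC50 was calculated, with experiments run in triplicate.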

For the next data set, the system named is L02. Briefly: Cytotoxicity against human L02 cells assessed as reduction on cell viability at 3.125 to 100 uM by MTT assay. It counts as toxicity, cell-based. The conditions noted are these: l02, 100 µM, dose 3.125-100 µM. For orientation: Tetrazolium assays rely on reduction of a dye to a coloured formazan, in cell work by metabolically active cells.
A short description of data set [3]: Cytotoxicity against human L02 cells assessed as cell survival rate at 100 uM by MTT assay. Format: toxicity, cell-based. The conditions noted are these: read-out: Survival.
The target of data set [4] is Angiotensin-converting enzyme 2 (Homo sapiens, UniProt Q9BYF1). Briefly: Binding affinity to human ACE2 assessed as equilibrium dissociation constant by biolayer interferometry assay. An outline of the steps: (§1)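 BLI on Ni-NTA biosensors loaded with His-tagged recombinant SARS-CoV-2 spike RBD or human ACE2. Compounds (10 mM DMSO stock) were diluted serially in PBS. Each cycle: PBS equilibration 10 min, baseline 120 s, association 120 s, dissociation in PBS 120 s, all at 30 °C. Curves were double-referenced to blank sensors and PBS, and KD came from a 1:1 binding fit.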

The target in the next data set is Spike glycoprotein (Severe acute respiratory syndrome coronavirus 2, UniProt P0DTC2). Briefly: Binding affinity to SARS-CoV-2 spike protein receptor-binding domain assessed as equilibrium dissociation constant by biolayer interferometry assay. An outline of the steps:
as §1
On the technique in general: Biolayer interferometry detects binding as a change in optical thickness at a sensor tip.

pKd: −log10 of the molar value.

Sequence of Angiotensin-converting enzyme 2 (Q9BYF1 whole entry): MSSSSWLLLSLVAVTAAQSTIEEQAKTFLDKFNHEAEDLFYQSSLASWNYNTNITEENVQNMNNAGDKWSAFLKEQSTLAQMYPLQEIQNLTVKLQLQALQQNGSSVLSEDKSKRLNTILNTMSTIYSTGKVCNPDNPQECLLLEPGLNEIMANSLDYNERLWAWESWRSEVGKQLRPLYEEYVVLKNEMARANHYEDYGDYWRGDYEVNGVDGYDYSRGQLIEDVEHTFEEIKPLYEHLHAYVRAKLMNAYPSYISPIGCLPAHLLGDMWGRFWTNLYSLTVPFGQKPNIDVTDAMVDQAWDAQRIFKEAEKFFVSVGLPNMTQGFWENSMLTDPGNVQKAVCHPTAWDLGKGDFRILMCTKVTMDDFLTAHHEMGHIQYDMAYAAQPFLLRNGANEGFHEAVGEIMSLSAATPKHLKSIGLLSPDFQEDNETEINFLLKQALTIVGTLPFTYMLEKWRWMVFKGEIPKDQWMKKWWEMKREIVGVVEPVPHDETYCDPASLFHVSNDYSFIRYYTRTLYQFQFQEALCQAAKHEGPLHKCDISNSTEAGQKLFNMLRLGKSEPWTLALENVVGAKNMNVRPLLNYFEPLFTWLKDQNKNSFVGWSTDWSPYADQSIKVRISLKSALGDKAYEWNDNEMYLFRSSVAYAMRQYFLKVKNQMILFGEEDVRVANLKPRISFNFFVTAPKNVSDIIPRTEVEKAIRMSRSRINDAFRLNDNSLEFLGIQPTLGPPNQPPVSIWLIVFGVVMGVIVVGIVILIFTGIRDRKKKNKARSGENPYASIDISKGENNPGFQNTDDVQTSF

What is called inhibition is the relative decrease from the control value, in per cent. Lower therefore signals a weak effect. As to `C=CCc1cc(-c2cc(CC=C)c3oc(SCc4nnc(-c5ccccc5OC)o4)nc3c2)c2oc(SCc3nnc(-c4ccccc4OC)o3)nc2c1`, the MNTC at 4 h in data set [1] is above 100 µM. In data set [2], the inhibition was determined as 25.2%.

Turning to `C=CCc1cc(-c2cc(CC=C)c3oc(SCc4nnc(-c5cccc(C)c5)o4)nc3c2)c2oc(SCc3nnc(-c4cccc(C)c4)o3)nc2c1`, the MNTC at 4 h in data set [1] was above 100 µM. Further, the Activity result with L02 is recorded as “Non-Toxic”. The viability at 100 µM in data set [3] amounted to 80%. The inhibition in data set [2] was 95.2%.

Consider `C=CCc1cc(-c2cc(CC=C)c3oc(SCc4nnc(-c5cccc(Br)c5)o4)nc3c2)c2oc(SCc3nnc(-c4cccc(Br)c4)o3)nc2c1`, for which the MNTC at 4 h in data set [1] was above 100 µM. The molecule further yielded an inhibition in data set [2] of 12.4%.

As to `C=CCc1cc(-c2cc(CC=C)c3oc(SCc4nnc(-c5ccc(OC)cc5)o4)nc3c2)c2oc(SCc3nnc(-c4ccc(OC)cc4)o3)nc2c1`, the MNTC at 4 h in data set [1] was above 100 µM. Besides, the inhibition in data set [2] is 9.9%.

On to `C=CCc1cc(-c2cc(CC=C)c3oc(SCc4nnc(-c5ccc(Cl)cc5)o4)nc3c2)c2oc(SCc3nnc(-c4ccc(Cl)cc4)o3)nc2c1`, for which the MNTC at 4 h in data set [1] was above 100 µM. The molecule also came in with an inhibition in data set [2] of 57.9%.

`C=CCc1cc(-c2cc(CC=C)c3oc(SCc4nnc(-c5ccccc5F)o4)nc3c2)c2oc(SCc3nnc(-c4ccccc4F)o3)nc2c1`: the MNTC at 4 h in data set [1] is above 100 µM. Besides, in data set [2], the inhibition turned out to be 33.9%.

For the molecule `C=CCc1cc(-c2cc(CC=C)c3oc(SCc4nnc(-c5ccccc5Br)o4)nc3c2)c2oc(SCc3nnc(-c4ccccc4Br)o3)nc2c1`, the MNTC at 4 h in data set [1] is above 100 µM. Further, the inhibition in data set [2] is 91.5%.

`C=CCc1cc(CSc2nnc(-c3ccc(Cl)cc3)o2)c(O)c(-c2ccc(O)c(CC=C)c2)c1`: the inhibition in data set [2] worked out at 7.1%.

The molecule `C=CCc1cc(CSc2nnc(-c3ccc(Br)cc3)o2)c(O)c(-c2ccc(O)c(CC=C)c2)c1` displayed an inhibition in data set [2] of 3.7%.

Regarding `C=CCc1cc(CSc2nnc(-c3ccc(C)cc3)o2)c(O)c(-c2ccc(O)c(CC=C)c2)c1`, the inhibition in data set [2] turned out to be 6.7%.

Consider `C=CCc1cc(-c2cc(CC=C)c3oc(SCc4nnc(-c5ccc(F)cc5)o4)nc3c2)c2oc(SCc3nnc(-c4ccc(F)cc4)o3)nc2c1`, for which the MNTC at 4 h in data set [1] is above 100 µM. Besides, in data set [2], the inhibition worked out at 8.4%.

As for `C=CCc1cc(-c2cc(CC=C)c3oc(SCc4nnc(-c5ccccc5)o4)nc3c2)c2oc(SCc3nnc(-c4ccccc4)o3)nc2c1`, in data set [1], the MNTC at 4 h is above 100 µM. For the same molecule, the inhibition in data set [2] stood at 6.3%.

The molecule `C=CCc1cc(CSc2nnc(-c3cccc(OC)c3)o2)c(O)c(-c2ccc(O)c(CC=C)c2)c1` registered an inhibition in data set [2] of 81.8%.

`C=CCc1cc(CSc2nnc(-c3ccc([N+](=O)[O-])cc3)o2)c(O)c(-c2ccc(O)c(CC=C)c2)c1`: the inhibition in data set [2] amounted to 79.5%.

Take `C=CCc1cc(CSc2nnc(-c3cccc(C)c3)o2)c(O)c(-c2ccc(O)c(CC=C)c2)c1`: the inhibition in data set [2] was found to be 78.2%.

On to `C=CCc1cc(-c2cc(CC=C)c3oc(SCc4nnc(-c5ccc(Br)cc5)o4)nc3c2)c2oc(SCc3nnc(-c4ccc(Br)cc4)o3)nc2c1`, for which, in data set [1], the MNTC at 4 h was above 100 µM. The molecule also came in with an inhibition in data set [2] of 22.4%.

As for `C=CCc1cc(-c2cc(CC=C)c3oc(SCc4nnc(-c5ccccc5C)o4)nc3c2)c2oc(SCc3nnc(-c4ccccc4C)o3)nc2c1`, the MNTC at 4 h in data set [1] is above 100 µM.

For `C=CCc1cc(CSc2nnc(-c3ccccc3F)o2)c(O)c(-c2ccc(O)c(CC=C)c2)c1`, the MNTC at 4 h in data set [1] is above 100 µM.

For the molecule `C=CCc1cc(-c2cc(CC=C)c3oc(SCc4nnc(-c5ccc(C)cc5)o4)nc3c2)c2oc(SCc3nnc(-c4ccc(C)cc4)o3)nc2c1`, the MNTC at 4 h in data set [1] is above 100 µM. For the same molecule, the inhibition in data set [2] was determined as 13.5%.

With `C=CCc1cc(CSc2nnc(-c3cccc(F)c3)o2)c(O)c(-c2ccc(O)c(CC=C)c2)c1`, in data set [2], the inhibition came to 53.5%.

Turning to `C=CCc1cc(CSc2nnc(-c3ccccc3C)o2)c(O)c(-c2ccc(O)c(CC=C)c2)c1`, the MNTC at 4 h in data set [1] is above 100 µM. The molecule also showed an inhibition in data set [2] of 64.5%.

Regarding `C=CCc1cc(-c2cc(CC=C)c3oc(SCc4nnc(-c5cccc(F)c5)o4)nc3c2)c2oc(SCc3nnc(-c4cccc(F)c4)o3)nc2c1`, the MNTC at 4 h in data set [1] was above 100 µM. Moreover, the inhibition in data set [2] worked out at 14.6%.

For `C=CCc1cc(-c2cc(CC=C)c3oc(SCc4nnc(-c5ccccc5Cl)o4)nc3c2)c2oc(SCc3nnc(-c4ccccc4Cl)o3)nc2c1`, the MNTC at 4 h in data set [1] is above 100 µM. Further, the inhibition in data set [2] was 19.4%.

By pKd is commonly meant the negative decadic logarithm of the Kd, by convention in mol/L. As to `C=CCc1cc(CSc2nnc(-c3ccccc3)o2)c(O)c(-c2ccc(O)c(CC=C)c2)c1`, in data set [1], the MNTC at 4 h is above 100 µM. Moreover, the Activity entry in the data set on L02 is on record as “Non-Toxic”. Besides, the viability at 100 µM in data set [3] is 80%. In addition, the figures for the negative logarithm of the Kd (pKd) (in data set [4]; on Spike glycoprotein) were 4.85 and 5.16, respectively. This molecule came in with an inhibition in data set [2] of 69.8%.

For the molecule `C=CCc1cc(CSc2nnc(-c3ccccc3Cl)o2)c(O)c(-c2ccc(O)c(CC=C)c2)c1`, in data set [1], the MNTC at 4 h is above 100 µM. The molecule also showed an inhibition in data set [2] of 64.5%.

As to `C=CCc1cc(-c2cc(CC=C)c3oc(SCc4nnc(-c5cccc(Cl)c5)o4)nc3c2)c2oc(SCc3nnc(-c4cccc(Cl)c4)o3)nc2c1`, in data set [1], the MNTC at 4 h is above 100 µM. For the same molecule, the inhibition in data set [2] was found to be 10.4%.

As to `C=CCc1cc(CSc2nnc(-c3cccnc3)o2)c(O)c(-c2ccc(O)c(CC=C)c2)c1`, the MNTC at 4 h in data set [1] was above 100 µM. For the same molecule, in the data set with L02, the Activity result is given as “Non-Toxic”. Further, in data set [3], the viability at 100 µM came out at 80%. Besides, the figures for the pKd (in data set [4]; at Spike glycoprotein) were 4.80 and 5.14, respectively. Also, the inhibition in data set [2] was 33.2%.

On to `C=CCc1cc(-c2cc(CC=C)c3oc(SCc4nnc(-c5cccc(OC)c5)o4)nc3c2)c2oc(SCc3nnc(-c4cccc(OC)c4)o3)nc2c1`, for which the MNTC at 4 h in data set [1] is above 100 µM. Also, the inhibition in data set [2] worked out at 95.5%.

`C=CCc1ccc(O)c(-c2ccc(O)c(CC=C)c2)c1` [HONOKIOL]: in data set [1], the MNTC at 4 h was 50 µM. The molecule also came in with an inhibition in data set [2] of 17.1%. In addition, at Spike glycoprotein, the pKd is 4.60.
